Active and inactive are the calls of the source. The rule behind the calls is not given here.
How the values were obtained:
[1] = target: T1, Peroxisome proliferator-activated receptor gamma (Mus musculus) (UniProt P37238); test: Agonist activity at GAL4-tagged mouse PPARgamma LBD expressed in monkey CV1 cells assessed as receptor transactivation incubated for 24 hrs by luciferase reporter gene assay relative to telmisartan; type: cell-based
T1 sequence (whole entry): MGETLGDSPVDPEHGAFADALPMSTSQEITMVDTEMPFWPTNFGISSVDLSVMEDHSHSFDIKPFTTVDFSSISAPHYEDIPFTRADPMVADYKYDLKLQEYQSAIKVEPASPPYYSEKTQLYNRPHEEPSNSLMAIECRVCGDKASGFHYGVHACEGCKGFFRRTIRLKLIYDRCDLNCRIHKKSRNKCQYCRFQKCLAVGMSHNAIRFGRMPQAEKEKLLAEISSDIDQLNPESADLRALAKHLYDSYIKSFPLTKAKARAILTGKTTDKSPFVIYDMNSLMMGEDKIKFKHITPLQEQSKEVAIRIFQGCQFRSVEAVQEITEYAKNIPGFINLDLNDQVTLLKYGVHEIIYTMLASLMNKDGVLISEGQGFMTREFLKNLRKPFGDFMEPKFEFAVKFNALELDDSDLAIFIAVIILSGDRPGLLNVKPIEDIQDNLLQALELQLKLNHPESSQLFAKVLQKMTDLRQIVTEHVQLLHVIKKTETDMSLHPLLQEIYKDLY

[2] = target: T2, Peroxisome proliferator-activated receptor gamma (Homo sapiens, UniProt P37231); test: Agonist activity at PPARgamma (unknown origin) assessed as receptor transactivation after 24 hrs by TK-PPRE-Luc expressing cells based luciferase reporter gene assay
T2 sequence (P37231 whole entry): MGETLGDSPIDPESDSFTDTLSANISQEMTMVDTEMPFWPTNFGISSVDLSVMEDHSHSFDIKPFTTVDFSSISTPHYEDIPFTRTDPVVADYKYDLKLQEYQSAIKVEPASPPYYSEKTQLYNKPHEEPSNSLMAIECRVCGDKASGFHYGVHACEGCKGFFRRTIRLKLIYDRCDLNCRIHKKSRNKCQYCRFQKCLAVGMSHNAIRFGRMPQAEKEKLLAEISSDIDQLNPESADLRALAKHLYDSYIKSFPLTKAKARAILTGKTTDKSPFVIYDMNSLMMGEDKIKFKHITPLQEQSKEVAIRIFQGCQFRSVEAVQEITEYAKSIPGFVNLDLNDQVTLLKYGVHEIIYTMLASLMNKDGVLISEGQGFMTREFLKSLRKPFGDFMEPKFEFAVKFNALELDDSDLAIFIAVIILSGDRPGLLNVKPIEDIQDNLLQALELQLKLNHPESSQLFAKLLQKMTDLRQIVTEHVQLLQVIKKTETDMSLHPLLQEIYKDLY
Procedure, shortened: (§1)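 Luciferase reporter gene assay in cells transfected with PPRE and luciferase genes; luciferase induction measured over a range of concentrations to derive EC50 and Amax; Amax expressed as a percentage relative to pioglitazone.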

[3] = target: T3, Peroxisome proliferator-activated receptor gamma (Homo sapiens) (UniProt P37231); test: Agonist activity at PPARgamma (unknown origin) assessed as receptor transactivation after 24 hrs by TK-PPRE-Luc expressing cells based luciferase reporter gene assay relative to pioglitazone; procedure, shortened: as §1
T3 sequence (whole entry): T2 sequence (P37231 whole entry)

hERG (KCNH2) = hERG (KCNH2) (Homo sapiens, UniProt Q12809); test: Inhibition of human ERG at 10 uM
Sequence of hERG (KCNH2) (Q12809 whole entry): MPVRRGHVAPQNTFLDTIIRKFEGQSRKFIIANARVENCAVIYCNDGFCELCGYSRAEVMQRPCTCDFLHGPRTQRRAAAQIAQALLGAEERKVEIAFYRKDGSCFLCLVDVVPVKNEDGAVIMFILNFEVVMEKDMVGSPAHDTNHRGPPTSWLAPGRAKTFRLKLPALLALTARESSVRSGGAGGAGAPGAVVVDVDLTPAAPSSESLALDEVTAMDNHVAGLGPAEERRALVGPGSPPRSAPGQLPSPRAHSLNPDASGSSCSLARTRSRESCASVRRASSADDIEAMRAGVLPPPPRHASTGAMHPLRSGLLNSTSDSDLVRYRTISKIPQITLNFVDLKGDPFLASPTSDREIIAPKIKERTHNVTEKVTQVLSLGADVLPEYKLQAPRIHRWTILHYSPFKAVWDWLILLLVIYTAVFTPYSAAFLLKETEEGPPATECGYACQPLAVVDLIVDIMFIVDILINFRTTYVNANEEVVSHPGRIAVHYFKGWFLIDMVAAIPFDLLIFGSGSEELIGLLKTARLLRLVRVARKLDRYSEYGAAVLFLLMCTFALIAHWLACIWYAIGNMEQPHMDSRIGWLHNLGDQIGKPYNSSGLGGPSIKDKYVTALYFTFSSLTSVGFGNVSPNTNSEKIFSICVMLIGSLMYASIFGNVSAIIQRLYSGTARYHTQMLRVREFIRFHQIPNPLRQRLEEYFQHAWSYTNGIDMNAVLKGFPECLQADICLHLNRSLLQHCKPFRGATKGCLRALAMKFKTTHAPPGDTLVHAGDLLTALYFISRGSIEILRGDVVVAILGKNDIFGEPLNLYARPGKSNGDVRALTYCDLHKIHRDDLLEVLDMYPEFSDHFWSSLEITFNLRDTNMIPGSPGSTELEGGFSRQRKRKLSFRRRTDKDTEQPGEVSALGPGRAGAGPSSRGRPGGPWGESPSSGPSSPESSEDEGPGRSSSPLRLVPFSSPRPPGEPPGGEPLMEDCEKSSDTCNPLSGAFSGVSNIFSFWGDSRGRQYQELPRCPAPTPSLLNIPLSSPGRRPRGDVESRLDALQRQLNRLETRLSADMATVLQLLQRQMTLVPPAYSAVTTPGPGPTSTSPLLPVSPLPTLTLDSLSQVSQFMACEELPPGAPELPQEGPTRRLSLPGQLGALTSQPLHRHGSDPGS
Procedure, shortened: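 hERG: % inhibition measured at 10 µM.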

[4] = Stability in mouse liver microsomes assessed as parent compound remaining at 30 mins; type: ADME, Microsome; conditions: read-out: Stability
Procedure, shortened: (§2)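 Compound incubated with liver microsomes (mouse, rat, dog, human) for 30 min; stability expressed as % of parent concentration remaining.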

[5] = Stability in rat liver microsomes assessed as parent compound remaining at 30 mins; type: ADME, Microsome; conditions: read-out: Stability; procedure, shortened: as §2
[6] = Stability in dog liver microsomes assessed as parent compound remaining at 30 mins; type: ADME, Canis lupus familiaris, Microsome; conditions: read-out: Stability; procedure, shortened: as §2
[7] = Stability in human liver microsomes assessed as parent compound remaining at 30 mins; type: ADME, Microsome; conditions: read-out: Stability; procedure, shortened: as §2
CYP1A2 = target: T4, CYP1A2 (Homo sapiens, UniProt P05177); test: Inhibition of CYP1A2 (unknown origin) assessed as enzyme remaining activity at 10 uM; type: ADME; conditions: read-out: INH
T4 sequence (P05177 whole entry): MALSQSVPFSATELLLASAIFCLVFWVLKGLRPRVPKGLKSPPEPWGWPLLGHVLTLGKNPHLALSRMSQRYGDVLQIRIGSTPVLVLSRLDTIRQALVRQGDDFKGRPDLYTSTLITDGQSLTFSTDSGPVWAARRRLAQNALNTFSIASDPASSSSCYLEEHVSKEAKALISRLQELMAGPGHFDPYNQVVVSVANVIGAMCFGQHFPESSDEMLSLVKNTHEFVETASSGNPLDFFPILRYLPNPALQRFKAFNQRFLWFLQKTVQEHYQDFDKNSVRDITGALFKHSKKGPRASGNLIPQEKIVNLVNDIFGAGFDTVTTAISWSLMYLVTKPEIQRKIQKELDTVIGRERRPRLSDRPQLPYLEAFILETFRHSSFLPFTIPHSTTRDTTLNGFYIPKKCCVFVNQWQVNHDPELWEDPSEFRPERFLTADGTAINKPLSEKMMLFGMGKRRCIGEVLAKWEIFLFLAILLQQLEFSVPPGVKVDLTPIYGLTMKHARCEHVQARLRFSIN
Procedure, shortened: (§3)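 CYP isoforms 1A2, 2C9, 2C19, 2D6, 3A4: % remaining enzyme activity in presence of 10 uM compound.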

CYP2C9 = CYP2C9 (Homo sapiens, UniProt P11712); test: Inhibition of CYP2C9 (unknown origin) assessed as enzyme remaining activity at 10 uM; type: ADME; conditions: read-out: INH; procedure, shortened: as §3
Sequence of CYP2C9 (P11712 whole entry): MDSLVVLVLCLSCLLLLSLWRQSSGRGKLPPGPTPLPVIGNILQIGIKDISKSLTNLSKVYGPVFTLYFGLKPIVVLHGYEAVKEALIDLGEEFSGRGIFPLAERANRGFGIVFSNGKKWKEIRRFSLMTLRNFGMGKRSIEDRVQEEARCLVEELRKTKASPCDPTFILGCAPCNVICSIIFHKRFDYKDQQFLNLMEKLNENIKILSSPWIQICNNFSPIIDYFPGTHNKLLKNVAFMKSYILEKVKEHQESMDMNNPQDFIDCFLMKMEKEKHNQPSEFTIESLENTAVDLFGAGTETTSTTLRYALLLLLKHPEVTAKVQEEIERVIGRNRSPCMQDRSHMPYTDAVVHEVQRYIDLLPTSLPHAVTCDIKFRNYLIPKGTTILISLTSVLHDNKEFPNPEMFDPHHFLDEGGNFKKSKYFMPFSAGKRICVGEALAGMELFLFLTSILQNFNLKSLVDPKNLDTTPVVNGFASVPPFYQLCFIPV

CYP2C19 = CYP2C19 (Homo sapiens, UniProt P33261); test: Inhibition of CYP2C19 (unknown origin) assessed as percentage remaining activity at 10 uM; type: ADME; conditions: read-out: INH; procedure, shortened: as §3
Sequence of CYP2C19 (P33261 whole entry): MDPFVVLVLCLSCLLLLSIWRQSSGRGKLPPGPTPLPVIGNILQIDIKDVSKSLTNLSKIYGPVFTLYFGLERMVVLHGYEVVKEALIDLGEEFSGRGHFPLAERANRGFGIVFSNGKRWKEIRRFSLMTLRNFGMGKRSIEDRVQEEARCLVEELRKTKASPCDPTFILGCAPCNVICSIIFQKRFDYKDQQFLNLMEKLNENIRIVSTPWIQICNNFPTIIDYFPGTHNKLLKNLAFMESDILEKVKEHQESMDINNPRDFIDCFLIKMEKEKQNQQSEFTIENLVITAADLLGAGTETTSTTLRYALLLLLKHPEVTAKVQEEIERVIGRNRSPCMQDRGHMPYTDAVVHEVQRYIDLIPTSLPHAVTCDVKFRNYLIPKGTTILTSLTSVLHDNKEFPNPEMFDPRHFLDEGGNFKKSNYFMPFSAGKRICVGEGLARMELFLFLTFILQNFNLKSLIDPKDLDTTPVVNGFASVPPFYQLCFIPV

CYP2D6 = CYP2D6 (Homo sapiens, UniProt P10635); test: Inhibition of CYP2D6 (unknown origin) assessed as percentage remaining activity at 10 uM; type: ADME; conditions: read-out: INH; procedure, shortened: as §3
Sequence of CYP2D6 (P10635 whole entry): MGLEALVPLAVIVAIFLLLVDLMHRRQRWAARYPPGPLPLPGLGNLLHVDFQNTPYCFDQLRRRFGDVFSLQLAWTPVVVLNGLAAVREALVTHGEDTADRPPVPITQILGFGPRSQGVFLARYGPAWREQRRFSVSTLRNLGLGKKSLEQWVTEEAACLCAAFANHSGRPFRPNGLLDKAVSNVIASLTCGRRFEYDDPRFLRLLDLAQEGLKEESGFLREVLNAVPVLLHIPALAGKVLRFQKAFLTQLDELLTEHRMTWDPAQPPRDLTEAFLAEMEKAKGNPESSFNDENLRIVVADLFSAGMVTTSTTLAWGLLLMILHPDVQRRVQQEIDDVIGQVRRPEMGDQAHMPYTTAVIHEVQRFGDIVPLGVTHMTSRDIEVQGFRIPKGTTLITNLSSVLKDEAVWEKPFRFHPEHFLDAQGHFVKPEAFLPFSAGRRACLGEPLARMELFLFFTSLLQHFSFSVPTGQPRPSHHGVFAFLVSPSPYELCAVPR

CYP3A4 = CYP3A4 (Homo sapiens, UniProt P08684); test: Inhibition of CYP3A4 (unknown origin) assessed as percentage remaining activity at 10 uM; type: ADME; conditions: read-out: INH; procedure, shortened: as §3
Sequence of CYP3A4 (P08684 whole entry): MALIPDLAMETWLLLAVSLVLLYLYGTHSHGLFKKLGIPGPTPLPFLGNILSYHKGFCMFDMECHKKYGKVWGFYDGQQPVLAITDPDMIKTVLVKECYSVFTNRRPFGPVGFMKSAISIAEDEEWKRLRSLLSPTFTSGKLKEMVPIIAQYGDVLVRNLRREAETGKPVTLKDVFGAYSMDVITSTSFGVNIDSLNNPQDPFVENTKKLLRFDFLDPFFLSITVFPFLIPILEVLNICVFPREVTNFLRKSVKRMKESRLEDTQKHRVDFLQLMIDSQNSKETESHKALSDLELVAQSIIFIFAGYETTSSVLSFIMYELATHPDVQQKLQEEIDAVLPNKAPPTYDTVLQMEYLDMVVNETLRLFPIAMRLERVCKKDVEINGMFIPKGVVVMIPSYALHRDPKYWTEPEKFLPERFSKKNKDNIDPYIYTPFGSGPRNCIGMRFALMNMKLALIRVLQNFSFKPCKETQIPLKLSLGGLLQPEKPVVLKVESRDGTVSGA

[8] = target: T1, Peroxisome proliferator-activated receptor gamma (Mus musculus); test: Agonist activity at PPARgamma in mouse 3T3-L1 cells assessed as increase in CD36 RNA expression at 10 uM by qRT-PCR analysis; type: cell-based
[9] = target: T1, Peroxisome proliferator-activated receptor gamma (Mus musculus); test: Agonist activity at PPARgamma in mouse 3T3-L1 cells assessed as increase in AP2 RNA expression at 10 uM by qRT-PCR analysis; type: cell-based
[10] = target: T1, Peroxisome proliferator-activated receptor gamma (Mus musculus); test: Agonist activity at PPARgamma in mouse 3T3-L1 cells accessed as increase in insulin stimulated 2-deoxy-D-glucose uptake at 10 uM pre-incubated for 20 mins followed by 2-deoxy-D-glucose addition and measured after 20 to 40 mins by glucose uptake assay; type: cell-based
3T3-L1 = test: Induction of preadipocyte differentiation in mouse 3T3L1 cells grown in insulin medium assessed as conversion to matured adipocytes measured after 6 days by oil red O staining based phase contrast microscopy; type: functional, cell-based
Mus musculus [11] = test: Antidiabetic activity in db/db mouse assessed as reduction in random blood glucose level at 75 mg/kg, po administered via gavage twice daily for 2 weeks and measured once a week; type: functional, organism-based
Mus musculus [12] = test: Antidiabetic activity in db/db mouse assessed as reduction in body weight gain at 75 mg/kg, po administered via gavage twice daily for 2 weeks and measured on day 14; type: functional, organism-based
Mus musculus [13] = test: Antidiabetic activity in db/db mouse assessed as reduction in blood glucose level at 75 mg/kg, po administered twice daily for 2 weeks and measured on day 14 by OGTT method; type: functional, organism-based
[14] = Toxicity in db/db mouse assessed as reduction in food intake at 75 mg/kg, po administered via gavage twice daily and measured on day 7; type: organism-based; conditions: in vivo
[15] = Half life in rat at 10 mg/kg, po; type: ADME, organism-based; conditions: in vivo
[16] = Half life in mouse at 10 mg/kg, po; type: ADME, organism-based; conditions: in vivo
[17] = Tmax in rat at 10 mg/kg, po; type: ADME, organism-based; conditions: in vivo
[18] = Tmax in mouse at 10 mg/kg, po; type: ADME, organism-based; conditions: in vivo
[19] = Cmax in rat at 10 mg/kg, po; type: ADME, organism-based; set-up: dose 10 mg/kg, route oral; conditions: in vivo
[20] = Cmax in mouse at 10 mg/kg, po; type: ADME, organism-based; set-up: dose 10 mg/kg, route oral; conditions: in vivo
[21] = AUClast in rat at 10 mg/kg, po; type: ADME, organism-based; set-up: dose 10 mg/kg, time 0 - last, route oral; conditions: in vivo
[22] = AUClast in mouse at 10 mg/kg, po; type: ADME, organism-based; set-up: dose 10 mg/kg, route oral, time 0 - last; conditions: in vivo

%max [1]: 331%
EC50 [2]: 280 nM
%max [3]: 98%
remaining at 0.5 h [4]: 11%
remaining at 0.5 h [5]: 12%
remaining at 0.5 h [6]: 11%
remaining at 0.5 h [7]: 17%
activity at 10 µM (CYP1A2): 88%
activity at 10 µM (CYP2C9): 57%
activity at 10 µM (CYP2C19): 84%
activity at 10 µM (CYP2D6): 93%
activity at 10 µM (CYP3A4): 64%
Activity [8]: Active
Activity [9]: Active
Activity [10]: Active
half-life [15]: 107 min
half-life [16]: 70.8 min
Tmax [17]: 18 min
Tmax [18]: 19.8 min
Cmax [19]: 1320 ng/mL
Cmax [20]: 949 ng/mL
AUC(0-t) [21]: 889 ng·h/mL
AUC(0-t) [22]: 584 ng·h/mL
SMILES: CCCCc1nc(C)c(Cc2nc(C(C)(C)C)no2)c(=O)n1Cc1ccc(-c2ccccc2-c2noc(=O)[nH]2)cc1
inhibition at 10 µM (hERG (KCNH2)): 8.3%
Activity (3T3-L1): Dose-dependent effect
Activity (Mus musculus [11]): Active
Activity (Mus musculus [12]): inactive
Activity (Mus musculus [13]): Active
Activity [14]: Toxic
